In the library only some 2.9% were active in any assay of this set; here they are far more common.
CHO-K1 Ca antag: nonselective inhibitor or artifact in parental CHO-K1 cells. AID 602250. inhibition, % at 3 µM. ATP-induced calcium, Fluo-8 fluorescence. hit rate 0.6% among 360,000;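 active means inhibition above a per-plate cutoff, the plate's mean sample inhibition plus 3 SD, cut at about 24% in these data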
OX1R antag-1: antagonists of human orexin 1 receptor; inhibition, % at 5 µM; CHO/OX1R cells, Fluo-8 calcium fluorescence, orexin A; hit rate 0.43% among 330,000; O43613;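 active means inhibition above its plate's threshold, mean inhibition of all tested compounds on the plate plus 3 SD, cut at about 37% in these data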
Target sequence (O43613 whole entry, looked up): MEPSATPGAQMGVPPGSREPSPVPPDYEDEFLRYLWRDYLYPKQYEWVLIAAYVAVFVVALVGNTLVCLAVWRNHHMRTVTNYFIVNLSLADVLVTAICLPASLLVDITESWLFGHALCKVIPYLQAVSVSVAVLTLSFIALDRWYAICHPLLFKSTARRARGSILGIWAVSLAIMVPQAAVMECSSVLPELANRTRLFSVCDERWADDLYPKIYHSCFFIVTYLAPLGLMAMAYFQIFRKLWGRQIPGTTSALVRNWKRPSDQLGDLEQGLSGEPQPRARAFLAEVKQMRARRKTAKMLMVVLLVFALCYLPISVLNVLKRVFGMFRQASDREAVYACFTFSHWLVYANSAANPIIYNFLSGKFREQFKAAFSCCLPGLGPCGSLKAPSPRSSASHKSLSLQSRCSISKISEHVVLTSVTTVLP
CHO parental Ca: counter-screen: ATP calcium response change in parental CHO cells; inhibition, % at 5.6 µM; parental CHO-K1, ATP-induced calcium, Fluo-8 fluorescence; hit rate 0.63% among 330,000;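 active means inhibition above that plate's mean sample inhibition plus 3 SD, cut at about 26% in these data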
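Material – parental CHO cells · Reagent – ATP stimulus · Compound – single nominal dose of 5.6 µM per compound · Detection – Fluo-8 fluorescence · Read-out basis – percent inhibition of calcium signal · Controls – ATP-challenged DMSO wells low, unchallenged DMSO wells high · Repeats – no replicates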
M1 PAM parental: counter-screen for M1 PAMs: effect in parental CHO-K1 cells | activation, % at 3 µM | hit rate 0.02% among 360,000 | AID 602247 | ATP EC20, Fluo-8 calcium fluorescence; 0% at ATP EC20, 100% at ATP max;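 active means activation above the run cutoff, the mean activation of all test compounds plus 3 SD, cut at about 40% in these data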;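 further: peak over basal fluorescence ratio in a 140 s read after ATP addition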
CHO-K1 Ca ag: counter-screen for M1 agonists: effect in parental CHO-K1 cells; Fluo-8 calcium fluorescence; scaled to maximal ATP response, vehicle zero; activation, % at 3 µM; hit rate 0.48% among 360,000; in the data active means activation above about 15%;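 further: untransfected CHO-K1 host cells lacking M1 receptor as counterscreen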
OX1R antag-2: antagonists of human orexin 1 receptor (OX1R) | OX1R-expressing cells, FRET antagonist read-out | inhibition, % at 6.6 µM | hit rate 1.8% among 330,000; in the data active means inhibition mostly above about 38%, no sharp cut-off; inactive means mostly below about 40%
OX1R Fluo8 conf: OX1R (human) antagonism, confirmed; shares compounds with OX1R antag-1; CHO/OX1R cells, orexin A calcium Fluo-8 fluorescence; inhibition, % at 5 µM; hit rate 38% among 1,100; AID 492963; in the data active means inhibition above about 29%
CHO Ca counter: counter-screen for OX1R antagonists: effect in parental CHO cells; inhibition, % at 5.6 µM; hit rate 9.3% among 1,100; shares compounds with OX1R antag-1; parental CHO-K1, ATP-induced calcium, Fluo-8 fluorescence;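 active means inhibition above a per-plate limit, the mean inhibition of that plate's test compounds plus 3 SD, cut at about 25% in these data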
Of the large screens only hits and unclear results are named; the others gave an inactive call (follow-up assays come after a bar, where shown).

CNc1snc(C)c1C(=O)OCC(=O)c1ccc(Cl)cc1	none | OX1R Fluo8 conf inactive | CHO Ca counter 45
CC(C)(C)c1ccc(COC(=O)Nc2ccc(F)cc2)cc1	none
Cc1ccc(S(=O)(=O)c2cc3c(=O)n4ccccc4nc3n(CCCN3CCOCC3)c2=N)cc1C	none
CCN(c1ccc(OC)cc1)S(=O)(=O)c1cc(-c2cc(C)no2)ccc1C(C)C	none | OX1R Fluo8 conf inactive | CHO Ca counter inactive
O=C(NC1CC1)c1ccc(Cl)c(S(=O)(=O)N2CCOCC2)c1	none
O=C1CC2CCCC(C1)S2=O (stereo not drawn)	none (no result: OX1R antag-1, CHO parental Ca, OX1R antag-2)
COc1ccc(C(=O)N/C(=C\c2cccc3ccccc23)C(=O)N2CCN(C)CC2)cc1	none
CCOC(=O)C[C@H]1c2cc(F)ccc2S(=O)(=O)N1C1CCCC1	none
CCOC(=O)c1c(C)nc2c(c1-c1cc(OC)ccc1OC)C(=O)c1ccccc1-2	none
Cc1ccc(C(=O)N/N=C\c2ccc([N+](=O)[O-])s2)cn1	none
Cc1ccc(C)n1-c1nn(S(=O)(=O)c2cccc3cccnc23)c2cccc(F)c12	OX1R antag-1 39 | OX1R Fluo8 conf 30 | CHO Ca counter inactive
N#Cc1c(-c2ccccc2)nc(-c2ccccc2)[nH]c1=O	none
O=C1N[C@@H](c2ccccc2)COC(=O)[C@@H](Cc2ccc(F)cc2)C/C=C\C[C@@H]1CC(=O)N(CCO)Cc1ccccc1	CHO-K1 Ca ag 17 | OX1R Fluo8 conf 63 | CHO Ca counter inactive
O=C(O)CCCC1(C(=O)O)CCCC1	none (no result: OX1R antag-1, CHO parental Ca, OX1R antag-2)
CCn1c2ccc(F)cc2c2nc3ccccc3nc21	none | OX1R Fluo8 conf inactive | CHO Ca counter inactive
COc1cccc(NC(=O)CN(c2ccccc2OC)S(=O)(=O)c2cccs2)c1	none | OX1R Fluo8 conf inactive | CHO Ca counter inactive
O=C(Cn1c(=O)cnc2ccccc21)N1CCCc2ccccc21	none
Fc1ccc(-c2cc(C(F)(F)C(F)F)[nH]n2)cc1	CHO-K1 Ca ag 26 | OX1R Fluo8 conf 37 | CHO Ca counter inactive
O=c1c2cc([N+](=O)[O-])ccc2sn1-c1ccccc1	none (no result: OX1R antag-1, CHO parental Ca, OX1R antag-2)
COc1ccc(C(=O)NCCCOC(C)C)cc1OC1CCN(C(C)=O)CC1	none
O=C(Nc1cccc([N+](=O)[O-])c1)NN1CCCCCC1	none (no result: OX1R antag-1, CHO parental Ca, OX1R antag-2)
Cc1ccc(S(=O)(=O)N2C[C@@H]3[C@H]4CC[C@H](C4)[C@@H]3[C@@H](C)[C@H]2c2ccco2)cc1	OX1R antag-1 82 | OX1R Fluo8 conf inactive | CHO Ca counter inactive
O=C(CCc1ccncc1)NC1CCCc2c1cnn2-c1cc(F)cc(F)c1 (stereo not drawn)	OX1R antag-1 46 | OX1R Fluo8 conf inactive | CHO Ca counter inactive
COCCCNC(=O)CN1C(=O)/C(=C/c2ccccc2C)Sc2ccccc21	none
Cc1coc2cc3oc(=O)ccc3cc12	OX1R antag-1 106 | OX1R Fluo8 conf inactive | CHO Ca counter inactive
O=C(CSCc1cccc(CSCC(=O)Nc2ccc3ccccc3c2)n1)Nc1ccc2ccccc2c1	none | OX1R Fluo8 conf 31 | CHO Ca counter inactive
Cc1ccc2nc3c(cc(C(=O)NCc4ccccc4)c(=N)n3CCCn3ccnc3)c(=O)n2c1	none (no result: OX1R antag-1, CHO parental Ca, OX1R antag-2)
C/C(=N\NC(=O)c1nnn(-c2nonc2N)c1CN(C)c1ccccc1)c1ccc(O)cc1	none
CCN(CC)C(=O)C1=C(C)N(CCCOC)C(=O)C(CC(=O)NCCCCc2ccccc2)C1 (stereo not drawn)	none (no result: OX1R antag-1, CHO parental Ca, OX1R antag-2)
CCSc1oc(-c2ccccc2)nc1S(=O)(=O)c1ccccc1	none
Cc1ccc(NC(=O)[C@H](C)NC(=O)C2CCN(C(=O)[C@@H](NC(=O)OC(C)(C)C)C(C)C)CC2)cc1	none
CCN(CC(=O)Nc1c(F)cccc1F)C(=O)C1COc2ccccc2O1 (stereo not drawn)	none
